In ChEMBL document CHEMBL2010657, “Cytotoxic angucycline class glycosides from the deep sea actinomycete Streptomyces lusitanus SCSIO LR32” (J Nat Prod, 2012):

Experiments:
Type in all cases: functional, cell-based
SW1990 = assay: Cytotoxicity against human SW1990 cells after 48 hrs by MTT assay; details: SW1990, 48 h
How it was run: (§1)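 Cells grown in RPMI 1640 with 10% FBS at 37 °C, 5% CO2. Seeded at 2 × 10^3 cells/well and allowed 12 h before adding compounds in DMSO at various concentrations. After 48 h exposure, MTT (1 mg/mL in PBS) added for 4 h at 37 °C. Formazan dissolved in DMSO and read at A550. Viability taken as treated/untreated A550 × 100. IC50 reported. 5-FU and doxorubicin served as positive controls.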

MCF7 = assay: Cytotoxicity against human MCF7 cells after 48 hrs by MTT assay; details: MCF7, 48 h; how it was run: as §1
HepG2 = assay: Cytotoxicity against human HepG2 cells after 48 hrs by MTT assay; details: HepG2, 48 h; how it was run: as §1
NCI-H460 = assay: Cytotoxicity against human NCI-H460 cells after 48 hrs by MTT assay; details: NCI-H460, 48 h; how it was run: as §1
B16 = assay: Cytotoxicity against mouse B16 cells after 48 hrs by MTT assay; details: B16, 48 h; how it was run: as §1
HeLa = assay: Cytotoxicity against human HeLa cells after 48 hrs by MTT assay; how it was run: as §1

`C[C@@H]1O[C@@H](O[C@H]2CC[C@H](O[C@H]3[C@H](O)C[C@H](c4ccc5c(c4O)C(=O)c4ccc(C[C@](C)(CC(=O)O)O[C@H]6CC[C@H](O[C@H]7CCC(=O)[C@H](C)O7)[C@H](C)O6)c(O)c4C5=O)O[C@@H]3C)O[C@H]2C)CCC1=O` [GRINCAMYCIN B] gave an IC50 (SW1990) of 11 µM, an IC50 (MCF7) of 12 µM and an IC50 (HepG2) of 8.5 µM. It also gave an IC50 (NCI-H460) greater than 100 µM, an IC50 (B16) of 2.1 µM and an IC50 (HeLa) of 6.4 µM.
With `C[C@@H]1O[C@@H](O[C@H]2CC[C@H](O[C@@H]3C[C@H](C4=Cc5c(-c6ccc(O)cc6)c(=O)oc6c7c(c(O)c(c56)C4=O)C=C[C@]4(O)C[C@@](C)(O[C@H]5CC[C@H](O[C@H]6CCC(=O)[C@H](C)O6)[C@H](C)O5)CC(=O)[C@]74O)O[C@H](C)[C@H]3O)O[C@H]2C)CCC1=O` [GRINCAMYCIN F] the IC50 (SW1990) was greater than 100 µM, the IC50 (MCF7) was greater than 100 µM and the IC50 (HepG2) was greater than 100 µM. It also gave an IC50 (NCI-H460) greater than 100 µM, an IC50 (B16) greater than 100 µM and an IC50 (HeLa) greater than 100 µM.
Work on `C[C@@H]1O[C@@H](O[C@H]2CC[C@H](O[C@H]3[C@H](O)C[C@H](c4ccc5c(c4O)C(=O)C4=C(C5=O)[C@@]5(O)C(=O)C[C@](C)(O[C@H]6CC[C@H](O[C@H]7CCC(=O)[C@H](C)O7)[C@H](C)O6)C[C@@]5(O)C=C4)O[C@@H]3C)O[C@H]2C)CCC1=O` [GRINCAMYCIN] yielded an IC50 (SW1990) of 6.4 µM, an IC50 (MCF7) of 2.1 µM and an IC50 (HepG2) of 5.3 µM. For the same compound, the IC50 (NCI-H460) was 11 µM, the IC50 (B16) was 1.1 µM and the IC50 (HeLa) was 5.3 µM.
`O=c1[nH]cc(F)c(=O)[nH]1` [FLUOROURACIL] showed an IC50 (SW1990) of 45 µM, an IC50 (MCF7) of 35 µM and an IC50 (HepG2) of 34 µM. For the same compound, the IC50 (NCI-H460) was 29 µM, the IC50 (B16) was 33 µM and the IC50 (HeLa) was 43 µM.
Compound `COc1cccc2c1C(=O)c1c(O)c3c(c(O)c1C2=O)C[C@@](O)(C(=O)CO)C[C@@H]3O[C@H]1C[C@H](N)[C@H](O)[C@H](C)O1` [DOXORUBICIN] has an IC50 (SW1990) greater than 100 µM, an IC50 (MCF7) of 6.9 µM and an IC50 (HepG2) of 7.1 µM. For the same compound, the IC50 (NCI-H460) was 11 µM, the IC50 (B16) was 1.7 µM and the IC50 (HeLa) was 5.3 µM.
With `C[C@@H]1O[C@@H](O[C@H]2CC[C@H](O[C@H]3[C@H](O)C[C@H](c4ccc5c(c4O)C(=O)c4ccc(C[C@@](C)(O)CC(=O)O)c(O)c4C5=O)O[C@@H]3C)O[C@H]2C)CCC1=O` [GRINCAMYCIN C] the IC50 (SW1990) was 31 µM, the IC50 (MCF7) was 11 µM and the IC50 (HepG2) was 31 µM. It also gave an IC50 (NCI-H460) greater than 100 µM, an IC50 (B16) greater than 100 µM and an IC50 (HeLa) greater than 100 µM.
For `C[C@@H]1O[C@@H](O[C@H]2CC[C@H](O[C@@](C)(CC(=O)O)Cc3ccc4c(c3O)C(=O)c3ccc([C@H]5C[C@H]6O[C@H]7CC(=O)[C@H](C)O[C@H]7O[C@@H]6[C@@H](C)O5)c(O)c3C4=O)O[C@H]2C)CCC1=O` [GRINCAMYCIN D], the IC50 (SW1990) was 22 µM, the IC50 (MCF7) was 6.1 µM and the IC50 (HepG2) was 9.7 µM. The IC50 (NCI-H460) was 30 µM, the IC50 (B16) was 9.7 µM and the IC50 (HeLa) was 12 µM.
`C[C@@H]1O[C@@H](O[C@H]2CC[C@H](O[C@H]3[C@H](O)C[C@H](c4ccc5c(c4O)C(=O)c4cc6c(c(O)c4C5=O)C[C@@](C)(O[C@H]4CC[C@H](O[C@H]5CCC(=O)[C@H](C)O5)[C@H](C)O4)CC6=O)O[C@@H]3C)O[C@H]2C)CCC1=O` [GRINCAMYCIN E] gave an IC50 (SW1990) of 16 µM, an IC50 (MCF7) of 8.7 µM and an IC50 (HepG2) of 11 µM. It also gave an IC50 (NCI-H460) greater than 100 µM, an IC50 (B16) of 5.4 µM and an IC50 (HeLa) of 11 µM.
